The values that follow come from ChEMBL document CHEMBL1122147, “N,N'-Dialkyl-1,2-bis(hydroxyphenyl)ethylenediamines and N,N-dialkyl-4,5-bis(4-hydroxyphenyl)imidazolidines: syntheses and evaluation of their mammary tumor inhibiting activity” (1982).

Molecules are shown by their SMILES. Activity calls are given as the source filed them. The rule behind the calls is not given here.

The inhibition is the relative decrease from the control value, in per cent.

The subject of experiment [1] is Rattus norvegicus. As to the kind of experiment: Inhibition of the DMBA-induced mammary carcinoma in 8 rats at 15 mg/kg dose; not significant. It counts as functional. The method in brief:
(§1)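 Established DMBA-induced mammary carcinoma, Sprague-Dawley rats; compound in arachis oil sc three times weekly (Mon, Wed, Fri). Starting tumor area above 140 mm² per animal; percent increase of tumor area after 28 days of therapy, mean values; significance by Wilcoxon-Mann-Whitney U test.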

For experiment [2], the target named is T1, Estrogen receptor (Mus musculus) (UniProt O08537+P19785). As to the kind of experiment: Binding affinity for murine Estrogen receptor. It is filed as protein assay.
T1 sequence (O08537 whole entry, looked up): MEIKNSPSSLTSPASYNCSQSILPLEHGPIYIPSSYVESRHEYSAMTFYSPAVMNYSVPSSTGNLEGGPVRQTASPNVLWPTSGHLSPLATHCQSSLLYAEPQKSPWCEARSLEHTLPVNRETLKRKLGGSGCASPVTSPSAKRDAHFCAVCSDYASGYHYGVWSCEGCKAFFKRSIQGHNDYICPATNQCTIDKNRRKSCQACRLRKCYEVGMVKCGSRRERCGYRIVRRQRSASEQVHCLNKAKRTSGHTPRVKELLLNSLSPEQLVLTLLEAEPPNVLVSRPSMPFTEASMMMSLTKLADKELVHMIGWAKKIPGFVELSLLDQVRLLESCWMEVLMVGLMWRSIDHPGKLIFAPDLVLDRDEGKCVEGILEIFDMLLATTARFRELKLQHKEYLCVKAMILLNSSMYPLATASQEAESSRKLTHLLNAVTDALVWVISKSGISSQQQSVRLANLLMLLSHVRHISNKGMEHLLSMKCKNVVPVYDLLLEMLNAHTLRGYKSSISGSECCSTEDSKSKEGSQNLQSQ
T1 sequence (P19785 whole entry, looked up): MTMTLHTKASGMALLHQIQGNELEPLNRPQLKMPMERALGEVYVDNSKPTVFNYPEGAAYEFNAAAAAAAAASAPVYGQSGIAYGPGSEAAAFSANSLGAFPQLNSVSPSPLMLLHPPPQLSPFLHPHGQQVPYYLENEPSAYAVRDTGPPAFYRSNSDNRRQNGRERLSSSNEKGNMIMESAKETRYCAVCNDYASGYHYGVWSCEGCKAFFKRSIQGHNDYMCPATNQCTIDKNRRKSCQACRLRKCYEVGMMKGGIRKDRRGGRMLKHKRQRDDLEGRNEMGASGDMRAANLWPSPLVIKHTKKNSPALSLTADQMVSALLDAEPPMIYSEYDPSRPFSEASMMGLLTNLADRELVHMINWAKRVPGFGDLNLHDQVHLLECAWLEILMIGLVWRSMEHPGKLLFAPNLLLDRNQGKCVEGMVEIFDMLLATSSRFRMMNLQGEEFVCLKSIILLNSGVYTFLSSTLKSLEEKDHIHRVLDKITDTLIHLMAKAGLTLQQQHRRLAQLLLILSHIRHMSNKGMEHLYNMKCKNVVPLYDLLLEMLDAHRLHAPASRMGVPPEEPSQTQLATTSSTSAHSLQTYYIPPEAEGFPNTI
The test system of experiment [3] is Rattus norvegicus. Put plainly: Inhibition of the DMBA-induced mammary carcinoma in 11 rats at 25 mg/kg dose; not significant. It counts as functional. The method in brief:
as §1

Experiment [4] deals with T1, Estrogen receptor (Mus musculus). Put plainly: (§2) Binding affinity for murine Estrogen receptor; No affinity. It is filed as protein assay.
Experiment [5] has the same target. The experiment is described as §2. It counts as protein assay. This is another data set of the same source.
The test system of experiment [6] is MCF7. As to the kind of experiment: Incorporation of [3H]thymidine into estrogen-responsive MCF-7 human breast tumor cells at 10e-8 M with hexestrol; dpm/dish. It counts as functional. The procedure, abridged: (§3)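 MCF-7 cells plated in medium with 10% FCS, switched next day to 5% dextran-charcoal-stripped calf serum, medium renewed every 72 h. At ~60% confluence compounds added in ethanol (0.1% final), 60 h incubation; 1 μCi [3H]thymidine per well for last 2 h. Acid (10% Cl3AcOH)-precipitable counts from sonicate, dpm/dish, mean of six dishes ± SD.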

For experiment [7], the system named is MCF7. Put plainly: Incorporation of [3H]thymidine into estrogen-responsive MCF-7 human breast tumor cells at 10e-8 M with hexestrol. It counts as functional. The method in brief: as §3
In experiment [8] the test system is MCF7. As to the kind of experiment: Incorporation of [3H]thymidine into estrogen-responsive MCF-7 human breast tumor cells at 10e-5 M; dpm/dish. It counts as functional. The method in brief: as §3
For experiment [9], the system named is MCF7. As to the kind of experiment: Incorporation of [3H]thymidine into estrogen-responsive MCF-7 human breast tumor cells at 10e-5 M. It counts as functional. The procedure, abridged: as §3
Experiment [10] concerns the target T1, Estrogen receptor (Mus musculus). As to the kind of experiment: In vitro inhibition of murine Estrogen receptor. Conditions: concentration not given here. On the set-up: concentration or dose not given beside the values. It is filed as protein assay.
The species named for experiment [11] is Rattus norvegicus. As to the kind of experiment: p-Nitrophenylphosphatase activity in proliferating DMBA-induced mammary tumor in rats. It is filed as functional. The procedure, abridged: (§4)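 DMBA-induced rat mammary tumors, growing versus regressing, assayed for glucose-6-phosphate plus 6-phosphogluconate dehydrogenase and p-nitrophenylphosphatase activities (μM/mL); mean ± SD, growing vs regressing compared by Student's t test.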

The species named for experiment [12] is Rattus norvegicus. As to the kind of experiment: Dehydrogenase activity in regressing DMBA-induced mammary tumor in rats. It is filed as functional. The method in brief: as §4
For experiment [13], the system named is Rattus norvegicus. Put plainly: Inhibition of the DMBA-induced mammary carcinoma in 10 rats at 20 mg/kg dose. It is filed as functional. The method in brief: as §1
The species named for experiment [14] is Rattus norvegicus. As to the kind of experiment: Dehydrogenase activity in proliferating DMBA-induced mammary tumor in rats. It counts as functional. The procedure, abridged:
as §4

Experiment [15] is filed under the species Rattus norvegicus. Put plainly: p-Nitrophenylphosphatase activity in regressing DMBA-induced mammary tumor in rats; not significant. It is filed as functional. The method in brief:
as §4

The test system of experiment [16] is MCF7. As to the kind of experiment: Incorporation of [3H]thymidine into estrogen-responsive MCF-7 human breast tumor cells at 10e-8 M concentration with hexestrol; dpm/dish. It is filed as functional. The procedure, abridged:
as §3

Turning to `CCCCNC(c1ccc(O)cc1)C(NCCCC)c1ccc(O)cc1.Cl.Cl` (stereo not given), in the experiment on Rattus norvegicus [1], the Increase is 475%. `CCCCCCNC(c1ccc(O)cc1)C(NCCCCCC)c1ccc(O)cc1.Cl.Cl` (stereo not given) came in with a Ka in [2] of 320000 M⁻¹. The Increase in the experiment on Rattus norvegicus [3] came to 132%. For `CC(C)NC(c1ccc(O)cc1)C(NC(C)C)c1ccc(O)cc1` (stereo not given), the Ka in [2] was determined as 140000 M⁻¹.

`CCCCCCNC(c1ccc(OC)cc1)C(NCCCCCC)c1ccc(OC)cc1` (stereo not given): in experiment [4], the Ka entry was “inactive”. As for `CCCCCNC(c1ccc(O)cc1)C(NCCCCC)c1ccc(O)cc1` (stereo not given), in experiment [2], the Ka was 2.2e+06 M⁻¹.

For the compound `CCCCCNC(c1ccc(OC)cc1)C(NCCCCC)c1ccc(OC)cc1` (stereo not given), in experiment [5], the Ka entry is “inactive”. On to `CCCCNC(c1ccc(OC)cc1)C(NCCCC)c1ccc(OC)cc1` (stereo not given), for which the Ka result in experiment [4] and in experiment [5] was “inactive” throughout. In turn, `CCCCNC(c1cccc(O)c1)C(NCCCC)c1cccc(O)c1` (stereo not given) displayed a Ka in experiment [2] of under 10000 M⁻¹. Consider `CCCCNC(c1cccc(OC)c1)C(NCCCC)c1cccc(OC)c1` (stereo not given), for which the Ka entry in experiment [4] was “inactive”. `CCCCNC(c1ccccc1O)C(NCCCC)c1ccccc1O` (stereo not given): in experiment [2], the Ka entry was “inactive”. On to `CCCCNC(c1ccccc1OC)C(NCCCC)c1ccccc1OC` (stereo not given), for which the Ka entry in [5] was “inactive”.

In [2], `CCCNC(c1ccc(O)cc1)C(NCCC)c1ccc(O)cc1` (stereo not given) yielded a Ka of 1.1e+06 M⁻¹.

Take `CCCNC(c1ccc(OC)cc1)C(NCCC)c1ccc(OC)cc1` (stereo not given): the Ka result in experiment [4] was “inactive”. In [2], `CCNC(c1ccc(O)cc1)C(NCC)c1ccc(O)cc1` (stereo not given) gave a Ka of under 10000 M⁻¹. As to `CCNC(c1ccc(OC)cc1)C(NCC)c1ccc(OC)cc1` (stereo not given), the Ka entry in experiment [4] was “inactive”. As to `CNC(c1ccc(O)cc1)C(NC)c1ccc(O)cc1` (stereo not given), the Ka result in experiment [5] was “inactive”. Same read-out and setting: under `CNC(c1ccc(OC)cc1)C(NC)c1ccc(OC)cc1` (stereo not given) stands “inactive”. As to `COc1ccc(C(NC(C)C)C(NC(C)C)c2ccc(OC)cc2)cc1` (stereo not given), the Ka entry in experiment [4] is “inactive”. With `CCCCNC(c1ccc(O)cc1)C(NCCCC)c1ccc(O)cc1.Cl.Cl` (racemic), the Activity in the experiment with MCF7 [6] is given as 13942; in the experiment with MCF7 [7], 101%; in the experiment on MCF7 [8], 10833; in the experiment on MCF7 [9], 79%.

For `CCCCN1CN(CCCC)C(c2ccc(O)cc2)C1c1ccc(O)cc1` (racemic) [listing 1 of 2 here], the Increase in the experiment with Rattus norvegicus [1] came to 105%. In [10], `CCCCN1C(=S)N(CCCC)C(c2ccc(O)cc2)C1c1ccc(O)cc1` (racemic) came in with an inhibition of 75%. Still for that read-out and setting: as for `CCCCN1C(c2ccc(O)cc2)C(c2ccc(O)cc2)N(CCCC)C1c1ccc(O)cc1` (racemic), the figure is 48%; as for `CCCCN1C(c2ccc(O)cc2)C(c2ccc(O)cc2)N(CCCC)C1c1ccccc1` (racemic), 39%. On the same count and under the same terms, as for `CCCCN1CN(CCCC)C(c2ccc(O)cc2)C1c1ccc(O)cc1` (racemic) [listing 2 of 2 here], the figure is 70%.

Compound `CCCCNC(c1ccc(O)cc1)C(NCCCC)c1ccc(O)cc1` (racemic) displayed a Ka in [2] of 3.6e+06 M⁻¹. For `CCCN1CN(CCC)C(c2ccc(O)cc2)C1c1ccc(O)cc1` (racemic), the inhibition in experiment [10] was 66%. With `CCCCNC(c1ccc(O)cc1)C(NCCCC)c1ccc(O)cc1.Cl.Cl` (single isomer, unassigned; (+)), the Activity in the experiment listed under Rattus norvegicus [11] was determined as 39.4 uM ml-1; in the experiment listed under Rattus norvegicus [12], 101.8 uM ml-1; in the experiment listed under Rattus norvegicus [14], 191.7 uM ml-1; in the experiment filed under Rattus norvegicus [15], 48.4 uM ml-1. In addition, the Increase in the experiment with Rattus norvegicus [13] is recorded as 112%.

In experiment [10], `CCCCN1CN(CCCC)C(c2ccc(O)cc2)C1c1ccc(O)cc1` (single isomer, unassigned; (+)) yielded an inhibition of 3%. `CCCCNC(c1ccc(O)cc1)C(NCCCC)c1ccc(O)cc1` (single isomer, unassigned; (+)) returned a Ka in [5] of 2.1e+07 M⁻¹. Turning to `CCCCNC(c1ccc(O)cc1)C(NCCCC)c1ccc(O)cc1.Cl.Cl` (single isomer, unassigned; (-)), the Activity in the experiment filed under Rattus norvegicus [11] is listed as 42.8 uM ml-1; in the experiment listed under Rattus norvegicus [12] it was 121.3 uM ml-1; in the experiment filed under Rattus norvegicus [14] it was 183.3 uM ml-1; in the experiment filed under Rattus norvegicus [15], 44.9 uM ml-1. In the experiment with Rattus norvegicus [13], the Increase is reported as 115%. Compound `CCCCNC(c1ccc(O)cc1)C(NCCCC)c1ccc(O)cc1` (single isomer, unassigned; (-)) gave a Ka in experiment [5] of 700000 M⁻¹. Regarding `CCCCN1CN(CCCC)C(c2ccc(O)cc2)C1c1ccc(O)cc1` (stereo in doubt; 7c), the inhibition in [10] is 75%.

In the case of `CCCCN1CN(CCCC)C(c2ccc(O)cc2)C1c1ccc(O)cc1` (stereo in doubt; 7d), the inhibition in experiment [10] was 0%. In the case of `CC[C@H](c1ccc(O)cc1)[C@@H](CC)c1ccc(O)cc1` [HEXESTROL], the Activity was determined as 120% with MCF7 [7] and 16485 in the experiment with MCF7 [16]. For `CC/C(=C(\c1ccccc1)c1ccc(OCCN(C)C)cc1)c1ccccc1` [TAMOXIFEN], in that order: 82% and 11225.
